Laboratory results as given in ChEMBL document CHEMBL1811881, “Development of 3-substituted-androsterone derivatives as potent inhibitors of 17β-hydroxysteroid dehydrogenase type 3” (Bioorg Med Chem, 2011).

Experiments:
Format in all cases: cell-based
[1] = target: T1, 17-beta-hydroxysteroid dehydrogenase type 3 (Homo sapiens) (UniProt P37058); test: Inhibition of 17Beta-HSD3 expressed in homogenized HEK293 cells assessed as transformation of [14C]-4-androstene-3,17-dione into [14C]-testosterone in presence of NADPH at 0.01 uM
T1 sequence (whole entry): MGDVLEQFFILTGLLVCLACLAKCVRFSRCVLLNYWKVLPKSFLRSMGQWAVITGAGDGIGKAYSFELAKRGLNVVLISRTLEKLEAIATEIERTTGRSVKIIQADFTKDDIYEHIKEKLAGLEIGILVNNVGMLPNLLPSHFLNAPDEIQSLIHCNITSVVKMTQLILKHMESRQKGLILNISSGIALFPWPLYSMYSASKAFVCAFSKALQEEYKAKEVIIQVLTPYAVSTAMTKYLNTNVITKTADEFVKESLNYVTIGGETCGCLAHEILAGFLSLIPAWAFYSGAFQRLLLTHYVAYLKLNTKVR
Method in brief: (§1)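 HEK-293 cells overexpressing 17β-HSD3 were briefly homogenized. The enzyme assay measured conversion of 50 nM [4-14C]-4-androstene-3,17-dione to [14C]-testosterone with NADPH in excess (5 mM). Inhibitor was dissolved in ethanol, and the ethanol-only control was used to derive % inhibition at each concentration. Error 10%.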

[2] = target: T1, 17-beta-hydroxysteroid dehydrogenase type 3 (Homo sapiens); test: Inhibition of 17Beta-HSD3 expressed in homogenized HEK293 cells assessed as transformation of [14C]-4-androstene-3,17-dione into [14C]-testosterone in presence of NADPH at 0.1 uM; method in brief: as §1
[3] = target: T1, 17-beta-hydroxysteroid dehydrogenase type 3 (Homo sapiens); test: Inhibition of 17Beta-HSD3 expressed in intact HEK293 cells assessed as transformation of [14C]-4-androstene-3,17-dione into [14C]-testosterone in presence of NADPH at 0.1 uM after 1 hr incubation
Method in brief: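 HEK-293 cells were grown in MEM with 10% FBS at 37 °C under 5% CO2, seeded at 200,000 cells/well, and transfected with 2 µg/well of a 17β-HSD3 expression plasmid. Intact cells then got 50 nM [4-14C]-4-androstene-3,17-dione plus inhibitor in ethanol (0.5% v/v) for 1 h. Radiolabelled steroids were extracted from the medium and quantified. Triplicate; % transformation was used to derive IC50.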

[4] = target: T1, 17-beta-hydroxysteroid dehydrogenase type 3 (Homo sapiens); test: Inhibition of 17Beta-HSD3 expressed in homogenized HEK293 cells assessed as transformation of [14C]-4-androstene-3,17-dione into [14C]-testosterone in presence of NADPH at 1 uM; method in brief: as §1

Compound	inhibition [1]	inhibition [2]	inhibition [3]	inhibition [4]
C[C@]12CC[C@](O)(CN3CCN(S(=O)(=O)c4ccccc4C(F)(F)F)CC3)C[C@@H]1CC[C@@H]1[C@@H]2CC[C@]2(C)C(=O)CC[C@@H]12	45%	92%	63%	–
COc1cccc(CN2C[C@@H](C)N(C[C@@]3(O)CC[C@@]4(C)[C@@H](CC[C@@H]5[C@@H]4CC[C@]4(C)C(=O)CC[C@@H]54)C3)C[C@@H]2C)c1	19%	87%	50%	–
COc1cccc(CN2CCN(C[C@@]3(O)CC[C@@]4(C)[C@@H](CC[C@@H]5[C@@H]4CC[C@]4(C)C(=O)CC[C@@H]54)C3)CC2)c1	21%	83%	47%	–
C[C@]12CC[C@](O)(CN3CCN(C(=O)c4ccc(C(F)(F)F)cc4)CC3)C[C@@H]1CC[C@@H]1[C@@H]2CC[C@]2(C)C(=O)CC[C@@H]12	22%	84%	56%	–
C[C@]12CC[C@](O)(CN3CCN(Cc4cc(C(F)(F)F)ccc4C(F)(F)F)CC3)C[C@@H]1CC[C@@H]1[C@@H]2CC[C@]2(C)C(=O)CC[C@@H]12	18%	85%	12%	–
C[C@]12CC[C@](O)(CN3CCN(C(=O)c4ccccc4C(F)(F)F)CC3)C[C@@H]1CC[C@@H]1[C@@H]2CC[C@]2(C)C(=O)CC[C@@H]12	31%	86%	62%	–
C[C@]12CC[C@@]3(C[C@@H]1CC[C@@H]1[C@@H]2CC[C@]2(C)C(=O)CC[C@@H]12)CN(Cc1ccc(C(F)(F)F)cc1)C(=O)O3	25%	80%	43%	–
C[C@@H]1CN(Cc2ccc(C(F)(F)F)cc2C(F)(F)F)[C@@H](C)CN1C[C@@]1(O)CC[C@@]2(C)[C@@H](CC[C@@H]3[C@@H]2CC[C@]2(C)C(=O)CC[C@@H]32)C1	15%	71%	21%	–
C[C@@H]1CN(C(=O)c2ccccc2)[C@@H](C)CN1C[C@@]1(O)CC[C@@]2(C)[C@@H](CC[C@@H]3[C@@H]2CC[C@]2(C)C(=O)CC[C@@H]32)C1	24%	87%	78%	–
CCCN(CCC)CCN1C[C@]2(CC[C@@]3(C)[C@@H](CC[C@@H]4[C@@H]3CC[C@]3(C)C(=O)CC[C@@H]43)C2)OC1=O	0%	10%	8%	62%
Cc1cccc(OCCN2C[C@]3(CC[C@@]4(C)[C@@H](CC[C@@H]5[C@@H]4CC[C@]4(C)C(=O)CC[C@@H]54)C3)OC2=O)c1	13%	85%	40%	95%
C[C@]12CC[C@](O)(CN3CCN(Cc4ccccc4C(F)(F)F)CC3)C[C@@H]1CC[C@@H]1[C@@H]2CC[C@]2(C)C(=O)CC[C@@H]12	18%	86%	20%	–
C[C@@H]1CN(S(=O)(=O)c2ccc(C(F)(F)F)cc2)[C@@H](C)CN1C[C@@]1(O)CC[C@@]2(C)[C@@H](CC[C@@H]3[C@@H]2CC[C@]2(C)C(=O)CC[C@@H]32)C1	79%	92%	47%	–
C[C@@H]1CN(Cc2ccc(C(F)(F)F)cc2)[C@@H](C)CN1C[C@@]1(O)CC[C@@]2(C)[C@@H](CC[C@@H]3[C@@H]2CC[C@]2(C)C(=O)CC[C@@H]32)C1	14%	87%	36%	–
C[C@]12CC[C@@]3(C[C@@H]1CC[C@@H]1[C@@H]2CC[C@]2(C)C(=O)CC[C@@H]12)CN(C1CCCCC1)C(=O)O3	13%	75%	29%	78%
CN1CCN(C[C@@]2(O)CC[C@@]3(C)[C@@H](CC[C@@H]4[C@@H]3CC[C@]3(C)C(=O)CC[C@@H]43)C2)CC1	0%	0%	2%	40%
C[C@]12CC[C@](O)(CN3CCN(Cc4ccc(C(F)(F)F)cc4C(F)(F)F)CC3)C[C@@H]1CC[C@@H]1[C@@H]2CC[C@]2(C)C(=O)CC[C@@H]12	22%	75%	16%	–
C[C@]12CC[C@](O)(CN3CCN(C(=O)c4ccccc4)CC3)C[C@@H]1CC[C@@H]1[C@@H]2CC[C@]2(C)C(=O)CC[C@@H]12	17%	76%	50%	–

Compound	inhibition [1]	inhibition [2]	inhibition [3]	inhibition [4]
C[C@]12CC[C@@]3(C[C@@H]1CC[C@@H]1[C@@H]2CC[C@]2(C)C(=O)CC[C@@H]12)CN(Cc1cc(C(F)(F)F)cc(C(F)(F)F)c1)C(=O)O3	12%	66%	35%	–
C[C@]12CC[C@](O)(CN3CCN(C(=O)c4cccc(C(F)(F)F)c4)CC3)C[C@@H]1CC[C@@H]1[C@@H]2CC[C@]2(C)C(=O)CC[C@@H]12	10%	92%	91%	–
CCN(CCN1C[C@]2(CC[C@@]3(C)[C@@H](CC[C@@H]4[C@@H]3CC[C@]3(C)C(=O)CC[C@@H]43)C2)OC1=O)C1CCCCC1	2%	21%	2%	72%
CCN(CCN1C[C@]2(CC[C@@]3(C)[C@@H](CC[C@@H]4[C@@H]3CC[C@]3(C)C(=O)CC[C@@H]43)C2)OC1=O)Cc1ccccc1	14%	71%	40%	93%
C[C@]12CC[C@@]3(C[C@@H]1CC[C@@H]1[C@@H]2CC[C@]2(C)C(=O)CC[C@@H]12)CN(Cc1ccccc1C(F)(F)F)C(=O)O3	17%	81%	35%	–
C[C@]12CC[C@](O)(CN3CCN(Cc4ccc(C(F)(F)F)cc4)CC3)C[C@@H]1CC[C@@H]1[C@@H]2CC[C@]2(C)C(=O)CC[C@@H]12	14%	81%	33%	–
C[C@]12CC[C@@]3(C[C@@H]1CC[C@@H]1[C@@H]2CC[C@]2(C)C(=O)CC[C@@H]12)CN(Cc1ccc(C(F)(F)F)nc1)C(=O)O3	3%	65%	36%	–
C[C@@H]1CN(Cc2cc(C(F)(F)F)cc(C(F)(F)F)c2)[C@@H](C)CN1C[C@@]1(O)CC[C@@]2(C)[C@@H](CC[C@@H]3[C@@H]2CC[C@]2(C)C(=O)CC[C@@H]32)C1	25%	74%	16%	–
C[C@]12CC[C@](O)(CN3CCN(Cc4cccc(C(F)(F)F)c4)CC3)C[C@@H]1CC[C@@H]1[C@@H]2CC[C@]2(C)C(=O)CC[C@@H]12	51%	88%	52%	–
C[C@@H]1CN(S(=O)(=O)c2cccc(C(F)(F)F)c2)[C@@H](C)CN1C[C@@]1(O)CC[C@@]2(C)[C@@H](CC[C@@H]3[C@@H]2CC[C@]2(C)C(=O)CC[C@@H]32)C1	32%	91%	77%	–
C[C@@H]1CN(C(=O)c2ccc(C(F)(F)F)cc2)[C@@H](C)CN1C[C@@]1(O)CC[C@@]2(C)[C@@H](CC[C@@H]3[C@@H]2CC[C@]2(C)C(=O)CC[C@@H]32)C1	17%	91%	61%	–
C[C@]12CC[C@](O)(CN3CCN(S(=O)(=O)c4ccc(C(F)(F)F)cc4)CC3)C[C@@H]1CC[C@@H]1[C@@H]2CC[C@]2(C)C(=O)CC[C@@H]12	21%	78%	34%	–
C[C@@H]1CN(C(=O)C2CCCCC2)[C@@H](C)CN1C[C@@]1(O)CC[C@@]2(C)[C@@H](CC[C@@H]3[C@@H]2CC[C@]2(C)C(=O)CC[C@@H]32)C1	24%	90%	77%	–
C[C@@H]1CN(C(=O)c2cccc(C(F)(F)F)c2)[C@@H](C)CN1C[C@@]1(O)CC[C@@]2(C)[C@@H](CC[C@@H]3[C@@H]2CC[C@]2(C)C(=O)CC[C@@H]32)C1	28%	89%	70%	–
C[C@@H]1CN(Cc2cc(C(F)(F)F)ccc2C(F)(F)F)[C@@H](C)CN1C[C@@]1(O)CC[C@@]2(C)[C@@H](CC[C@@H]3[C@@H]2CC[C@]2(C)C(=O)CC[C@@H]32)C1	16%	71%	23%	–
C[C@@H]1CN(Cc2ccccc2C(F)(F)F)[C@@H](C)CN1C[C@@]1(O)CC[C@@]2(C)[C@@H](CC[C@@H]3[C@@H]2CC[C@]2(C)C(=O)CC[C@@H]32)C1	22%	85%	36%	–
C[C@]12CC[C@@]3(C[C@@H]1CC[C@@H]1[C@@H]2CC[C@]2(C)C(=O)CC[C@@H]12)CN(Cc1cccc(C(F)(F)F)c1)C(=O)O3	16%	80%	36%	–
C[C@]12CC[C@](O)(CN3CCN(Cc4cc(C(F)(F)F)cc(C(F)(F)F)c4)CC3)C[C@@H]1CC[C@@H]1[C@@H]2CC[C@]2(C)C(=O)CC[C@@H]12	25%	83%	25%	–
